Calls of active or inactive are those of the source. No cut-off for these calls is given here.
Columns and labels:
[1] = tested on: HeLa; assay: Cytotoxicity against human HeLa cells after 48 hrs by MTT assay; type: functional, cell-based
Outline: (§1)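 Cells kept in RPMI-1640 with 10% FBS, 2 mmol/L glutamine, penicillin and streptomycin at 37 °C, 5% CO2. Seeded at 5 × 10³ cells/well and left 24 h to attach, then exposed to compounds or etoposide reference for 48 h. MTT (5 mg/mL) added for 4 h at 37 °C, supernatant removed, formazan dissolved in DMSO, absorbance read at 490 nm.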

[2] = (§2) Cytotoxicity against human K562/A02 cells after 48 hrs by MTT assay; type: functional, cell-based; details: K562/A02, 48 h; outline: as §1
[3] = tested on: K562; assay: Cytotoxicity against human K562 cells after 48 hrs by MTT assay; type: functional, cell-based; details: for IC50: K562, 48 h; outline: as §1
[4] = tested on: K562; assay: Resistance index, ratio of IC50 for human K562/A02 cells to IC50 for human K562 cells; type: functional
[5] = tested on: K562/A02; assay: Induction of apoptosis in human K562/A02 cells assessed as induction of abnormal mitotic figures at 6 uM after 48 hrs by Hoechst-33342 staining based fluorescence microscopy; type: functional, cell-based
Outline: (§3)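 K562/A02 cells treated 48 h at 3, 6 or 12 concentration levels alongside untreated control and 6 etoposide; nuclei stained with Hoechst 33342 and viewed by fluorescence microscopy at 400× for chromatin condensation, nuclear fragmentation and other apoptotic morphology.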

[6] = tested on: K562/A02; assay: Induction of apoptosis in human K562/A02 cells assessed as viable cells level at 3 uM after 48 hrs by Annexin V-FITC and propidium iodide double staining based flow cytometry (reference value: 90.7%); type: functional
[7] = tested on: K562/A02; assay: Induction of apoptosis in human K562/A02 cells at 12 uM after 48 hrs by Annexin V-FITC and propidium iodide double staining based flow cytometry (reference value: 7.9 +/- 1.34%); type: functional
[8] = tested on: K562/A02; assay: Induction of apoptosis in human K562/A02 cells assessed as induction of membrane blebbing at 12 uM after 48 hrs by Hoechst-33342 staining based fluorescence microscopy; type: functional, cell-based; outline: as §3
[9] = tested on: K562/A02; assay: Induction of apoptosis in human K562/A02 cells assessed as induction of cell shrinkage and detachment at 12 uM after 48 hrs by Hoechst-33342 staining based fluorescence microscopy; type: functional; outline: as §3
[10] = tested on: K562/A02; assay: Induction of apoptosis in human K562/A02 cells assessed as viable cells level at 6 uM after 48 hrs by Annexin V-FITC and propidium iodide double staining based flow cytometry (reference value: 90.7%); type: functional
[11] = tested on: K562/A02; assay: Induction of apoptosis in human K562/A02 cells assessed as necrotic cells level at 3 uM after 48 hrs by Annexin V-FITC and propidium iodide double staining based flow cytometry (reference value: 1.53%); type: functional
[12] = Reduction in MDR1 mRNA expression in human K562/A02 cells at 6 uM incubated for 48 hrs by RT-PCR method relative to untreated control; type: functional, cell-based
Outline: (§4)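 K562 and K562/A02 cells seeded 1 × 10⁵/well in 10% FCS/RPMI-1640; compound added 24 h later, then cultured another 48 h. Total RNA extracted with Trizol, checked at 260/280 nm, reverse transcribed; MDR-1 (157 bp) and β-actin (540 bp) amplified, products run on agarose gel, stained, MDR-1 normalised to β-actin against untreated control.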

[13] = tested on: K562/A02; assay: Induction of apoptosis in human K562/A02 cells assessed as early apoptotic cells level at 3 uM after 48 hrs by Annexin V-FITC and propidium iodide double staining based flow cytometry (reference value: 6.23%); type: functional
[14] = tested on: K562/A02; assay: Induction of apoptosis in human K562/A02 cells assessed as necrotic cells level at 12 uM after 48 hrs by Annexin V-FITC and propidium iodide double staining based flow cytometry (reference value: 1.53%); type: functional
[15] = tested on: K562/A02; assay: Induction of apoptosis in human K562/A02 cells assessed as early apoptotic cells level at 12 uM after 48 hrs by Annexin V-FITC and propidium iodide double staining based flow cytometry (reference value: 6.23%); type: functional
[16] = tested on: K562/A02; assay: Induction of apoptosis in human K562/A02 cells assessed as induction of multinucleation at 6 uM after 48 hrs by Hoechst-33342 staining based fluorescence microscopy; type: functional, cell-based; outline: as §3
[17] = tested on: K562/A02; assay: as §2; type: functional, cell-based; outline: as §1
[18] = tested on: K562/A02; assay: Induction of apoptosis in human K562/A02 cells assessed as necrotic cells level at 6 uM after 48 hrs by Annexin V-FITC and propidium iodide double staining based flow cytometry (reference value: 1.53%); type: functional
[19] = tested on: K562/A02; assay: Induction of apoptosis in human K562/A02 cells assessed as early apoptotic cells level at 6 uM after 48 hrs by Annexin V-FITC and propidium iodide double staining based flow cytometry (reference value: 6.23%); type: functional
[20] = tested on: K562/A02; assay: Induction of apoptosis in human K562/A02 cells assessed as late apoptotic cells level at 12 uM after 48 hrs by Annexin V-FITC and propidium iodide double staining based flow cytometry (reference value: 1.58%); type: functional
[21] = tested on: K562/A02; assay: Induction of apoptosis in human K562/A02 cells assessed as viable cells level at 12 uM after 48 hrs by Annexin V-FITC and propidium iodide double staining based flow cytometry (reference value: 90.7%); type: functional
[22] = tested on: K562/A02; assay: Induction of apoptosis in human K562/A02 cells assessed as induction of large cells formation at 6 uM after 48 hrs by Hoechst-33342 staining based fluorescence microscopy; type: functional, cell-based; outline: as §3
[23] = Reduction in MDR1 mRNA expression in human K562/A02 cells incubated for 48 hrs by RT-PCR method; type: functional, cell-based; outline: as §4
[24] = tested on: K562/A02; assay: Induction of apoptosis in human K562/A02 cells assessed as late apoptotic cells level at 6 uM after 48 hrs by Annexin V-FITC and propidium iodide double staining based flow cytometry (reference value: 1.58%); type: functional
[25] = tested on: K562/A02; assay: Induction of apoptosis in human K562/A02 cells assessed as late apoptotic cells level at 3 uM after 48 hrs by Annexin V-FITC and propidium iodide double staining based flow cytometry (reference value: 1.58%); type: functional
[26] = tested on: K562/A02; assay: Induction of apoptosis in human K562/A02 cells assessed as induction of chromatin condensation at 12 uM after 48 hrs by Hoechst-33342 staining based fluorescence microscopy; type: functional, cell-based; outline: as §3
[27] = tested on: K562/A02; assay: Induction of apoptosis in human K562/A02 cells assessed as induction of nuclear fragmentation at 12 uM after 48 hrs by Hoechst-33342 staining based fluorescence microscopy; type: functional, cell-based; outline: as §3
[28] = Reduction in MDR1 mRNA expression in human K562/A02 cells at 6 uM incubated for 48 hrs by RT-PCR method; type: functional, cell-based; outline: as §4
[29] = Reduction in MDR1 mRNA expression in human K562/A02 cells assessed as MDR1 mRNA levels at 12 uM incubated for 48 hrs by RT-PCR method (reference value: 100%); type: functional, cell-based; set-up: scale not given: the % may be the effect or the level left; outline: as §4
[30] = tested on: K562/A02; assay: Induction of apoptosis in human K562/A02 cells assessed as induction of large cytoplasmic vacuoles at 6 uM after 48 hrs by Hoechst-33342 staining based fluorescence microscopy; type: functional, cell-based; outline: as §3

COc1cc([C@@H]2c3cc4c(cc3[C@@H](NCc3ccco3)[C@H]3COC(=O)[C@H]23)OCO4)cc(OC)c1O
IC50 [1]: 70.5 µM
IC50 [2]: > 1000 µM
IC50 [3]: > 100 µM
Ratio IC50 [4]: >100

COc1cc([C@@H]2c3cc4c(cc3[C@@H](NCc3ccc([N+](=O)[O-])o3)[C@H]3COC(=O)[C@H]23)OCO4)cc(OC)c1OC
Activity [5]: Active
Activity [6]: 77.3%
Activity [7]: 65.35%
IC50 [1]: 7.55 µM
Activity [8]: Active
Activity [9]: Active
Activity [10]: 46.4%
Activity [11]: 3.9%
inhibition [12]: 70%
Activity [13]: 14.8%
Activity [14]: 1.09%
Activity [15]: 56.3%
Activity [16]: Active
growth inhibition (GI) [17]: Dose-dependent effect
IC50 [2]: 5.42 µM
Activity [18]: 13.5%
Activity [19]: 28.2%
Activity [20]: 8.05%
Activity [21]: 34.5%
Activity [22]: Active
inhibition [23]: Dose-dependent effect
Activity [24]: 11.9%
Activity [25]: 4.02%
Activity [26]: Active
Activity [27]: Active
growth inhibition (GI) [3]: Dose-dependent effect
IC50 [3]: 5.99 µM
MDR1 mRNA reduction (qualitative) [28]: Active
Ratio IC50 [4]: 0.905
Activity [29]: 31.2%
Activity [30]: Active

COc1cc([C@@H]2c3cc4c(cc3[C@@H](NCc3ccc(CN5CCCC5)o3)[C@H]3COC(=O)[C@H]23)OCO4)cc(OC)c1OC
IC50 [1]: 1.4 µM
IC50 [2]: 40.2 µM
IC50 [3]: 6.25 µM
Ratio IC50 [4]: 6.43

COc1cc([C@@H]2c3cc4c(cc3[C@@H](NCc3ccc(CN(C)C)o3)[C@H]3COC(=O)[C@H]23)OCO4)cc(OC)c1O
IC50 [1]: 0.51 µM
IC50 [2]: 70.1 µM
IC50 [3]: 7.89 µM
Ratio IC50 [4]: 8.89

COc1cc([C@@H]2c3cc4c(cc3[C@@H](O[C@@H]3O[C@@H]5CO[C@@H](C)O[C@H]5[C@H](O)[C@H]3O)[C@H]3COC(=O)[C@H]23)OCO4)cc(OC)c1O [ETOPOSIDE]
Activity [10]: 61.1%
IC50 [2]: 235 µM
Activity [18]: 2.52%
Activity [19]: 28.4%
Activity [24]: 7.98%
IC50 [3]: 3.39 µM
MDR1 mRNA reduction (qualitative) [28]: Active
Ratio IC50 [4]: 69.29

COc1cc([C@@H]2c3cc4c(cc3[C@@H](NCc3ccc(C)o3)[C@H]3COC(=O)[C@H]23)OCO4)cc(OC)c1OC
IC50 [1]: 1.94 µM
IC50 [2]: 10.1 µM
IC50 [3]: 6.79 µM
Ratio IC50 [4]: 1.48

CCN1CCN(Cc2ccc(CN[C@@H]3c4cc5c(cc4[C@@H](c4cc(OC)c(OC)c(OC)c4)[C@H]4C(=O)OC[C@@H]43)OCO5)o2)CC1
IC50 [1]: > 100 µM
IC50 [2]: > 1000 µM
IC50 [3]: > 100 µM
Ratio IC50 [4]: >100

COc1cc([C@@H]2c3cc4c(cc3[C@@H](NCc3ccc(CN5CCN(C)CC5)o3)[C@H]3COC(=O)[C@H]23)OCO4)cc(OC)c1O
IC50 [1]: 2.42 µM
IC50 [2]: 200 µM
IC50 [3]: 8.13 µM
Ratio IC50 [4]: 24.61

COc1cc([C@@H]2c3cc4c(cc3[C@@H](NCc3ccc(CN5CCN(C)CC5)o3)[C@H]3COC(=O)[C@H]23)OCO4)cc(OC)c1OC
IC50 [1]: 15.3 µM
IC50 [2]: > 1000 µM
IC50 [3]: > 100 µM
Ratio IC50 [4]: >100
